Calls of active or inactive are those of the source. The rule behind the calls is not given here.
molecular target: not listed separately; assay: Inhibition of pig pancreatic cholesterol esterase assessed as p-nitrophenylbutyrate hydrolysis after 1 min; parameters: species or system Sus scrofa
Method in brief: (§1)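 Porcine pancreatic CEase (0.0125 mU) is pre-incubated for 1 min with varied inhibitor concentrations in 0.1 M sodium phosphate, pH 7.04, with 0.1 M NaCl. PNPB (0.1 mM) is then added and hydrolysis is followed by A405 for 1 min. Compounds are also checked at one fixed top concentration. Each concentration is run in triplicate and averaged.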

Row | SMILES | IC50
1 | CCOP1(=O)OC(c2ccccc2)=C(Br)c2ccc(OC)cc21 (centres undefined) | 34.4 µM
2 | CCOP1(=O)OC(c2ccc(CC)cc2)=C(Cl)c2ccc(Cl)cc21 (centres undefined) | 8.9 µM
3 | CCOP1(=O)OC(c2ccc(OC)cc2)=C(Br)c2ccc(Cl)cc21 (centres undefined) | 47.9 µM
4 | CCc1ccc(C2=Cc3ccc(Cl)cc3P(=O)(O)O2)cc1 | 58.4 µM
5 | CCOP1(=O)OC(c2ccc([N+](=O)[O-])cc2)=Cc2ccc(Cl)cc21 (centres undefined) | > 100 µM
6 | CCOP1(=O)OC(c2ccc(CC)cc2)=C(I)c2ccc(Cl)cc21 (centres undefined) | 4.8 µM
7 | O=P1(O)OC(c2ccccc2)=C(Cl)c2ccccc21 | 1.9 µM
8 | CCOP1(=O)OC(c2ccccc2)=C(Cl)c2ccccc21 (centres undefined) | 12.7 µM
9 | O=P1(O)OC(c2ccccc2)=Cc2ccc(Cl)cc21 | 38.7 µM
10 | CCCCC1=Cc2ccc(Cl)cc2P(=O)(OCC)O1 (centres undefined) | 43.1 µM
11 | O=P1(O)OC(c2ccccc2)=C(Cl)c2ccc(Cl)cc21 | 14.6 µM
12 | CCOP1(=O)OC(c2ccccc2)=C(C#Cc2ccccc2)c2ccccc21 (centres undefined) | 2.3 µM
13 | CCOP1(=O)OC(c2ccc(OC)cc2)=C(I)c2ccc(Cl)cc21 (centres undefined) | 26.2 µM
14 | CCOP1(=O)OC(c2ccccc2)=C(Br)c2ccccc21 (centres undefined) | 18.9 µM
15 | CCOP1(=O)OC(c2ccc(CC)cc2)=Cc2ccc(Cl)cc21 (centres undefined) | 40.3 µM
16 | CCOP1(=O)OC(c2ccccc2)=C(Br)c2ccc(Cl)cc21 (centres undefined) | 51.2 µM
17 | CCOP1(=O)OC(c2ccccc2)=C(Cl)c2ccc(OC)cc21 (centres undefined) | 89.6 µM
18 | CCOP1(=O)OC(c2ccc(CC)cc2)=C(C#Cc2ccccc2)c2ccc(Cl)cc21 (centres undefined) | 8.5 µM

Row | SMILES | IC50
19 | CCCCC1=Cc2ccccc2P(=O)(O)O1 | 62.6 µM
20 | COc1ccc2c(c1)P(=O)(O)OC(c1ccccc1)=C2Br | 57.4 µM
21 | CCOP1(=O)OC(CO)=Cc2ccc(OC)cc21 (centres undefined) | 79.4 µM
22 | O=P1(O)OC(c2ccccc2)=C(Br)c2ccccc21 | 14.1 µM
23 | CCOP1(=O)OC(C2CC2)=C(Cl)c2ccc(OC)cc21 (centres undefined) | > 150 µM
24 | CCOP1(=O)OC(c2ccccc2)=Cc2ccccc21 (centres undefined) | 63.6 µM
25 | CCOP1(=O)OC(c2ccccc2)=C(Cl)c2ccc(Cl)cc21 (centres undefined) | 34.8 µM
26 | CCOP1(=O)OC(c2ccccc2)=C(I)c2ccc(OC)cc21 (centres undefined) | 54.5 µM
27 | COc1ccc2c(c1)P(=O)(O)OC(c1ccccc1)=C2 | 102 µM
28 | CCOP1(=O)OC(c2ccccc2)=Cc2ccc(Cl)cc21 (centres undefined) | 56.9 µM
29 | CCOP1(=O)OC(c2ccc(CC)cc2)=C(Br)c2ccc(Cl)cc21 (centres undefined) | 6.4 µM
30 | CCOP1(=O)OC(c2ccccc2)=Cc2ccc(OC)cc21 (centres undefined) | 77.4 µM
31 | CCOP1(=O)OC(c2ccc(CC)cc2)=C(CC(=O)c2ccccc2)c2ccc(Cl)cc21 (centres undefined) | 5.1 µM
32 | CCOP1(=O)OC(C2CC2)=C(Cl)c2ccc(Cl)cc21 (centres undefined) | > 100 µM
33 | O=P1(O)OC(c2ccccc2)=Cc2ccccc21 | 96.3 µM
34 | CCOP1(=O)OC(c2ccccc2)=C(I)c2ccccc21 (centres undefined) | 30.3 µM
35 | CCOP1(=O)OC(c2ccccc2)=C(I)c2ccc(Cl)cc21 (centres undefined) | 47.9 µM

organism: Sus scrofa; assay: Reversible inhibition of pig pancreatic cholesterol esterase assessed as p-nitrophenylbutyrate hydrolysis after 1 min

Row | SMILES | Activity
36 | CCOP1(=O)OC(c2ccc(CC)cc2)=C(I)c2ccc(Cl)cc21 (centres undefined) | Active
37 | O=P1(O)OC(c2ccccc2)=C(Cl)c2ccccc21 | Active
38 | CCOP1(=O)OC(c2ccccc2)=C(C#Cc2ccccc2)c2ccccc21 (centres undefined) | Active

molecular target: not listed separately; assay: Competitive inhibition of pig pancreatic cholesterol esterase assessed as p-nitrophenylbutyrate hydrolysis after 1 min by Lineweaver-Burke plot analysis; parameters: species or system Sus scrofa
Method in brief: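 For kinetics, CEase (0.0125 mU) is pre-incubated 1 min with inhibitor in sodium phosphate buffer. PNPB is then added at 0.07–0.3 mM and the A405 change is followed for 1 min at each substrate level. Mechanism is assigned from the rate data across substrate and inhibitor concentrations.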

Row | SMILES | Ki
39 | CCOP1(=O)OC(c2ccc(CC)cc2)=C(I)c2ccc(Cl)cc21 (centres undefined) | 4.2 µM
40 | O=P1(O)OC(c2ccccc2)=C(Cl)c2ccccc21 | 1.4 µM
41 | CCOP1(=O)OC(c2ccccc2)=C(C#Cc2ccccc2)c2ccccc21 (centres undefined) | 1.9 µM

organism: Sus scrofa; assay: Reversible inhibition of pig pancreatic cholesterol after 6 hrs absence of p-nitrophenylbutyrate
Method in brief: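 CEase and excess inhibitor are incubated without substrate in sodium phosphate buffer, pH 7.04, with 5% acetonitrile by volume, at 25 °C for up to 6 h. Samples are checked periodically by TLC.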

Row | SMILES | Activity
42 | CCOP1(=O)OC(c2ccc(CC)cc2)=C(I)c2ccc(Cl)cc21 (centres undefined) | inactive
43 | O=P1(O)OC(c2ccccc2)=C(Cl)c2ccccc21 | inactive
44 | CCOP1(=O)OC(c2ccccc2)=C(C#Cc2ccccc2)c2ccccc21 (centres undefined) | inactive

test system: not listed separately; assay: Inhibition of pig pancreatic cholesterol esterase assessed as p-nitrophenylbutyrate hydrolysis at 100 uM after 1 min; parameters: species or system Sus scrofa; method in brief: as §1

Row | SMILES | IC50
45 | CCCCC1=C(Cl)c2ccc(Cl)cc2P(=O)(OCC)O1 (centres undefined) | Not Active
46 | CCCCC1=C(Br)c2ccc(Cl)cc2P(=O)(OCC)O1 (centres undefined) | Not Active
47 | CCCCC1=C(Br)c2ccccc2P(=O)(OCC)O1 (centres undefined) | Not Active
48 | CCOP1(=O)OC(C2CC2)=C(Br)c2ccc(OC)cc21 (centres undefined) | Not Active
49 | CCCCC1=C(Cl)c2ccccc2P(=O)(OCC)O1 (centres undefined) | Not Active
50 | CCOP1(=O)OC(C2CC2)=C(Br)c2ccc(Cl)cc21 (centres undefined) | Not Active
51 | CCCCC1=C(I)c2ccccc2P(=O)(OCC)O1 (centres undefined) | Not Active
52 | CCCCC1=Cc2ccccc2P(=O)(OCC)O1 (centres undefined) | Not Active
53 | CCOP1(=O)OC(C2CC2)=Cc2ccc(Cl)cc21 (centres undefined) | Not Active
54 | CCOP1(=O)OC(C2CC2)=C(I)c2ccc(Cl)cc21 (centres undefined) | Not Active
